Our source for the IC50 values is paper PMC6587324 (ChemistryOpen, 2019).

Read-outs that look alike come from different tables or passages of the source.

The target of assay [1] is T1, integrin α5β1 (Homo sapiens, UniProt P05556+P08648). The note with it: read-out: α5β1 IC50; cited from earlier work.
The target of assay [2] is T1, integrin α5β1. Put plainly: Integrin α5β1 binding assay.
For another assay, the target named is human integrin αvβ3 (Homo sapiens, UniProt P05106+P06756). In kind it is binding. The note with it: SD. An outline of the steps:
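Immobilized isolated human αvβ3 integrin incubated with biotinylated vitronectin (1 μg mL−1) plus test compound over 10−5–10−12 M. Bound biotinylated vitronectin measured. IC50 taken as the concentration giving 50 % inhibition of vitronectin binding, calculated from the concentration-response data. Values are mean ± standard deviation of duplicate measurements.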

For the molecule `N=C(N)NCCC[C@@H]1NC(=O)C[C@H]2NC(=O)[C@H](CNC(=O)[C@H](CC(=O)O)NC(=O)CNC1=O)N(Cc1ccccc1)C2=O` [compound 1, cyclo[DKP‐RGD]], the IC50 on integrin α5β1 [1] was 532 nM.
On integrin α5β1 [2], `N=C(N)NCCC[C@@H]1NC(=O)CNC(=O)C[C@@H](C(=O)O)NC(=O)C[C@H]2NC(=O)[C@H](CNC1=O)N(Cc1ccccc1)C2=O` [compound 3, cyclo[DKP‐isoDGR]] returned an IC50 of 1070 nM.
In the case of `COc1ccc(C[C@H]2NC(=O)/C=C/C[C@@H]([C@H](C)[C@@H](OC(=O)CNC(=O)OCc3ccc(NC(=O)[C@H](C)NC(=O)[C@@H](NC(=O)CCc4cn(CCOCCOCCOCCOCC(=O)NCc5ccc(CN6C(=O)[C@H]7CC(=O)N[C@@H](CCCNC(=N)N)C(=O)NCC(=O)N[C@@H](CC(=O)O)C(=O)NC[C@H]6C(=O)N7)cc5)nn4)C(C)C)cc3)[C@@H](Cl)c3ccccc3)OC(=O)[C@H](CC(C)C)OC(=O)C(C)(C)CNC2=O)cc1Cl` [compound 10, cyclo[DKP‐RGD]‐PEG4‐Val−Ala‐PABC‐Cry‐55gly], 7.2 ± 1.5 nM corresponded to half-maximal inhibition at human integrin αvβ3 (IC50).
Still for that read-out and setting: for `COc1ccc(C[C@H]2NC(=O)/C=C/C[C@@H]([C@H](C)[C@@H](OC(=O)CNC(=O)OCc3ccc(NC(=O)[C@H](C)NC(=O)[C@@H](NC(=O)CCc4cn(CCOCCOCCOCCOCC(=O)NCc5ccc(CN6C(=O)[C@H]7CC(=O)N[C@H](C(=O)O)CC(=O)NCC(=O)N[C@@H](CCCNC(=N)N)C(=O)NC[C@H]6C(=O)N7)cc5)nn4)C(C)C)cc3)[C@@H](Cl)c3ccccc3)OC(=O)[C@H](CC(C)C)OC(=O)C(C)(C)CNC2=O)cc1Cl` [compound 11, cyclo[DKP‐isoDGR]‐PEG4‐Val−Ala‐PABC‐Cry‐55gly] the value was 5.5 ± 2.8 nM.
Still for that read-out and setting: the figure for `COc1ccc(C[C@H]2NC(=O)/C=C/C[C@@H]([C@H](C)[C@@H](OC(=O)CNC(=O)CCc3cn(CCOCCOCCOCCOCC(=O)NCc4ccc(CN5C(=O)[C@H]6CC(=O)N[C@@H](CCCNC(=N)N)C(=O)NCC(=O)N[C@@H](CC(=O)O)C(=O)NC[C@H]5C(=O)N6)cc4)nn3)[C@@H](Cl)c3ccccc3)OC(=O)[C@H](CC(C)C)OC(=O)C(C)(C)CNC2=O)cc1Cl` [compound 13, cyclo[DKP‐RGD]‐PEG4‐uncl‐Cry‐55gly] is 24.1 ± 1 nM.
On to `COc1ccc(C[C@H]2NC(=O)/C=C/C[C@@H]([C@H](C)[C@@H](OC(=O)CNC(=O)CCc3cn(CCOCCOCCOCCOCC(=O)NCc4ccc(CN5C(=O)[C@H]6CC(=O)N[C@H](C(=O)O)CC(=O)NCC(=O)N[C@@H](CCCNC(=N)N)C(=O)NC[C@H]5C(=O)N6)cc4)nn3)[C@@H](Cl)c3ccccc3)OC(=O)[C@H](CC(C)C)OC(=O)C(C)(C)CNC2=O)cc1Cl` [compound 14, cyclo[DKP‐isoDGR]‐PEG4‐uncl‐Cry‐55gly], for which inhibition on human integrin αvβ3 was half-maximal at 10.2 ± 0.4 nM (IC50).

A word on the IC50: it is the concentration needed to halve the response being measured.
